Measurements from ChEMBL document CHEMBL1154962, “Novel 6-N-arylcarboxamidopyrazolo[4,3-d]pyrimidin-7-one derivatives as potential anti-cancer agents” (2010).

Columns and labels:
[1] = biological target: Platelet-derived growth factor receptor alpha (Homo sapiens) (UniProt P16234); assay: Inhibition of human PDGFRalpha assessed as remaining enzyme activity at 10 uM; values are per cent of control
[2] = test system: HT-29; assay: Growth inhibition of human HT-29 cells after 2 days by MTT assay; assay type: functional; conditions: HT-29, 48 h
Summary of the method: (§1)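 HT-29 and DU-145 cells seeded at 5 × 10⁴ cells/mL; serial concentrations added in duplicate; 37 °C, 5% CO₂, two days. MTT dye (Cell Titer96) for up to 4 h at 37 °C, then solubilization/stop mix overnight at room temperature; OD at 570 nm. GI₅₀ = concentration giving 50% growth inhibition; mean ± SEM of three or more experiments; doxorubicin as internal standard.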

[3] = biological target: T1, Aurora kinase A (Homo sapiens) (UniProt O14965); assay: Inhibition of human Aurora A assessed as remaining enzyme activity at 10 uM; values are per cent of control
T1 sequence (whole entry): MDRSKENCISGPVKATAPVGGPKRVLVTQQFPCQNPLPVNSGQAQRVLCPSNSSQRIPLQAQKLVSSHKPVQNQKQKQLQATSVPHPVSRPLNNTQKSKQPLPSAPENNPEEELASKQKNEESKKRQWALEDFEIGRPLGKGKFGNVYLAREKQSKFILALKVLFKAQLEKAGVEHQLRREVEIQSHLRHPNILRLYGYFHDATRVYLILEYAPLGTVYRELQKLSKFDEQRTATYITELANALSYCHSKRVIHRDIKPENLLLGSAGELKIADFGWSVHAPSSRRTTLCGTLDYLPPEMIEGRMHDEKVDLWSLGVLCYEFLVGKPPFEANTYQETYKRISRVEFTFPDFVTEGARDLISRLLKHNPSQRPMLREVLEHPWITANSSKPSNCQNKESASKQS

[4] = test system: DU-145; assay: Growth inhibition of human DU145 cells after 2 days by MTT assay; assay type: functional; conditions: DU-145, 48 h
Summary of the method: as §1

[5] = biological target: Glycogen synthase kinase-3 beta (Homo sapiens) (UniProt P49841); assay: Inhibition of human GSK3-beta at 10 uM
Glycogen synthase kinase-3 beta (Homo sapiens), sequence (P49841 whole entry, looked up): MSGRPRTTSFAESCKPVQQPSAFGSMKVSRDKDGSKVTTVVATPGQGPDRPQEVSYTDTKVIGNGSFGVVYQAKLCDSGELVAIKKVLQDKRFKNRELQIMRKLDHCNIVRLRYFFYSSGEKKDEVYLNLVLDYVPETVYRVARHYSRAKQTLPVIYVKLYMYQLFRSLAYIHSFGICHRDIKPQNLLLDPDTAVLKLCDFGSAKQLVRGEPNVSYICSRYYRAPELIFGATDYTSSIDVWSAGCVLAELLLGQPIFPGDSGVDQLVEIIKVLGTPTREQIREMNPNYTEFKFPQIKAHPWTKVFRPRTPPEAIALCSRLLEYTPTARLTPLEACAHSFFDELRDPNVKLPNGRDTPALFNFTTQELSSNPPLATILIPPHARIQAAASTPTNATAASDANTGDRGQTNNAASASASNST

[6] = test system: DU-145; assay: Cytotoxicity against human DU145 cells at 100 uM after 2 days by sulforhodamine B assay; assay type: functional; conditions: DU-145, 48 h
Summary of the method: (§2)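 Five human cancer lines (HT-29, DU-145, A-549, SK-MEL-2, SK-OV-3) seeded at 3–7 × 10³ cells/well; compounds at 100 µM added in duplicate; 37 °C, 5% CO₂, two days. Fixed with formalin, SRB stained, washed with 1% acetic acid, dye solubilized in 10 mM unbuffered Tris base; OD at 520 nm. Read-out is % inhibition.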

[7] = biological target: Glycogen synthase kinase-3 beta (Homo sapiens) (UniProt P49841); assay: Inhibition of human GSK3-beta assessed as remaining enzyme activity at 10 uM; values are per cent of control
[8] = test system: HT-29; assay: Cytotoxicity against human HT-29 cells at 100 uM after 2 days by sulforhodamine B assay; assay type: functional; conditions: HT-29, 48 h
Summary of the method: as §2

[9] = biological target: Epidermal growth factor receptor (Homo sapiens) (UniProt P00533); assay: Inhibition of human EGFR assessed as remaining enzyme activity at 10 uM; values are per cent of control
Epidermal growth factor receptor (Homo sapiens), sequence (P00533 whole entry): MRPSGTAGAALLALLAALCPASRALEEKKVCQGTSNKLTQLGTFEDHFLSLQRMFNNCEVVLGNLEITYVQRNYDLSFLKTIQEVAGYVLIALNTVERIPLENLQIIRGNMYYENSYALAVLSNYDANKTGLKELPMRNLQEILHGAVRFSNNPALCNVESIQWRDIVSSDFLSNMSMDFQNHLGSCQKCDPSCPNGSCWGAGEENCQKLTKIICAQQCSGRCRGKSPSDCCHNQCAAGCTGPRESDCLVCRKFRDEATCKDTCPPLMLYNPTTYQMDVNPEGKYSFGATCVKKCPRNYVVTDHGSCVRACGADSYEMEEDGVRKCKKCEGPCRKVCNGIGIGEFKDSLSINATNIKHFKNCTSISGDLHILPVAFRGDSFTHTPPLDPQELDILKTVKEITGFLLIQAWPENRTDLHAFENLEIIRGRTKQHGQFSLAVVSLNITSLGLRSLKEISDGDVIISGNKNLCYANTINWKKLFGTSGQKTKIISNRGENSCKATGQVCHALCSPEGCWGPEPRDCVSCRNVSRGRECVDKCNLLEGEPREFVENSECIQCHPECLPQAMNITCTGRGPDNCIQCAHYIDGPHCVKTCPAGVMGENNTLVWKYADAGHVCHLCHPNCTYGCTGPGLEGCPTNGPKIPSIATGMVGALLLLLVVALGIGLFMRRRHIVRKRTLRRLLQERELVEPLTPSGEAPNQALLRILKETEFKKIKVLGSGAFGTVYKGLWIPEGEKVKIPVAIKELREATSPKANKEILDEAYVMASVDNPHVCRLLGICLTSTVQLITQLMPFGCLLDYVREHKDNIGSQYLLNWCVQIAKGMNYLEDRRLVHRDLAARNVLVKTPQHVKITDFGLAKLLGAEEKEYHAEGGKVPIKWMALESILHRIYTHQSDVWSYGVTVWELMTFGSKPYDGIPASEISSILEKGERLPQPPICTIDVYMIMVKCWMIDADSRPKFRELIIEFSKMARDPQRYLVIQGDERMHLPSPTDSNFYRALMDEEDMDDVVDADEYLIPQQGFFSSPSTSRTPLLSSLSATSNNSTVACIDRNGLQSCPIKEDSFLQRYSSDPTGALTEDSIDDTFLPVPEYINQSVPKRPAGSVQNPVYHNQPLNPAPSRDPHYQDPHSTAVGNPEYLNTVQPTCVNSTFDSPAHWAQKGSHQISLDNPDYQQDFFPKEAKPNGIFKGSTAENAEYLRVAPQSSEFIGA

[10] = biological target: T1, Aurora kinase A (Homo sapiens); assay: Inhibition of human Aurora A at 10 uM
[11] = test system: SK-MEL-2; assay: Cytotoxicity against human SK-MEL-2 cells at 100 uM after 2 days by sulforhodamine B assay; assay type: functional; conditions: SK-MEL-2, 48 h
Summary of the method: as §2

[12] = test system: A549; assay: Cytotoxicity against human A549 cells at 100 uM after 2 days by sulforhodamine B assay; assay type: functional; conditions: A549, 48 h
Summary of the method: as §2

[13] = test system: SK-OV-3; assay: Cytotoxicity against human SKOV3 cells at 100 uM after 2 days by sulforhodamine B assay; assay type: functional; conditions: SK-OV-3, 48 h
Summary of the method: as §2

Platelet-derived growth factor receptor alpha (Homo sapiens), sequence (P16234 whole entry): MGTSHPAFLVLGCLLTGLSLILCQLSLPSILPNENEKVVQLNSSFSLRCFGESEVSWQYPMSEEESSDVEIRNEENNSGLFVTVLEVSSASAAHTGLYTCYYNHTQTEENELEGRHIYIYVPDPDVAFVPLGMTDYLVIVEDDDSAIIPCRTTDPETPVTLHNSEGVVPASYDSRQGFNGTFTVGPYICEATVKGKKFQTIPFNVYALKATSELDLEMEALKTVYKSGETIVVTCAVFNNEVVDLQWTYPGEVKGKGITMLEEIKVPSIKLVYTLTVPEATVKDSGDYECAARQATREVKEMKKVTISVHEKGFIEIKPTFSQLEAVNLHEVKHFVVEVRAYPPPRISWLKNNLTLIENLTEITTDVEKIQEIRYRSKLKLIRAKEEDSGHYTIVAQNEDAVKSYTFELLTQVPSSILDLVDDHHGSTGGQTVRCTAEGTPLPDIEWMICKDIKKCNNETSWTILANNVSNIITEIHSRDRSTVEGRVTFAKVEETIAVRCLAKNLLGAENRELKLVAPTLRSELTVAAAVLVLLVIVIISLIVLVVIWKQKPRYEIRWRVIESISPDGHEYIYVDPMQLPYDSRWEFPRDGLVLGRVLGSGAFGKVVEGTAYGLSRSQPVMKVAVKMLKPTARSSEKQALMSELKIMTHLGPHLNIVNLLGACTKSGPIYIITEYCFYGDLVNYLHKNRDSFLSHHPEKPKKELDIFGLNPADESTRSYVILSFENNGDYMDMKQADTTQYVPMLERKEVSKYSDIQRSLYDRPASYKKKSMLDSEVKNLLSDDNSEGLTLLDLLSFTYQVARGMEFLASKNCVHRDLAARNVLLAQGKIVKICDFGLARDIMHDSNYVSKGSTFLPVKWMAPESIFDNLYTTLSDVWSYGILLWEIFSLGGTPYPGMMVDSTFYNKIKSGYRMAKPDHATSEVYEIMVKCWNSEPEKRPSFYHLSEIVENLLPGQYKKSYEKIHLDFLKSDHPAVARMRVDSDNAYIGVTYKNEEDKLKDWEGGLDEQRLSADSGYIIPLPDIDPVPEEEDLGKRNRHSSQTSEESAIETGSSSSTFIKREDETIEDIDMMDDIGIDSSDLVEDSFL

Row | residual activity [1] [%] | GI50 [2] [µM] | residual activity [3] [%] | GI50 [4] [µM] | inhibition [5] [%] | residual activity [7] [%] | residual activity [9] [%] | inhibition [10] [%] | Structure (SMILES) | inhibition at 100 µM [6] [%] | inhibition at 100 µM [8] [%] | inhibition at 100 µM [11] [%] | inhibition at 100 µM [12] [%] | inhibition at 100 µM [13] [%]
1 | 105 | 0.71 | 16 | 29.1 | 89 | 11 | 86 | 84 | CCCCc1nc2c(-c3ccc(Cl)cc3)n[nH]c2c(=O)n1NC(=O)c1ccccc1 | 93 | 89.5 |  |  | 
2 |  |  |  |  |  |  |  |  | O=C(Nn1c(-c2cccc([N+](=O)[O-])c2)nc2c(-c3ccc(F)cc3)n[nH]c2c1=O)c1ccccc1 | 90.8 | 92 | 88.5 | 80.7 | 77.7
3 |  | 20.4 |  | 17.9 |  |  |  |  | COc1cccc(-c2nc3c(-c4ccc(Cl)cc4)n[nH]c3c(=O)n2NC(=O)c2ccccc2)c1 | 94.1 | 87.3 | 84.9 | 81.8 | 81.7
4 |  | 23.4 |  | 86.7 |  |  |  |  | O=C(Nn1c(CCc2ccccc2)nc2c(-c3ccc(Cl)cc3)n[nH]c2c1=O)c1ccccc1 | 85.6 | 86.5 |  |  | 
5 | 92 | 5.37 | 7 | 12.9 | 94 | 6 | 82 | 93 | CCCCCc1nc2c(-c3ccc(Cl)cc3)n[nH]c2c(=O)n1NC(=O)c1cccc(C)c1 | 88.8 | 90.5 |  |  | 
6 |  |  |  |  |  |  |  |  | O=C(Nn1c(-c2cccc([N+](=O)[O-])c2)nc2c(-c3ccco3)n[nH]c2c1=O)c1ccccc1 | 16.1 | 21.2 | 23 | 18.7 | 17.9
7 |  |  |  |  |  |  |  |  | O=C(Nn1c(-c2cccc([N+](=O)[O-])c2)nc2c(-c3ccc(Cl)cc3)n[nH]c2c1=O)c1cccnc1 | 31 | 15.1 | 16.3 | 19.7 | 30.2
8 |  |  |  |  |  |  |  |  | CC(C)Cc1n[nH]c2c(=O)n(NC(=O)c3ccncc3)c(-c3cccc([N+](=O)[O-])c3)nc12 | 55.3 |  | 38.7 |  | 35.8
9 |  | 18.4 |  | 17.1 |  |  |  |  | O=C(Nn1c(-c2cccc([N+](=O)[O-])c2)nc2c(-c3ccc(Cl)cc3)n[nH]c2c1=O)c1ccccc1 | 94.2 | 87.8 | 89 | 88.6 | 86.8
10 |  |  |  |  |  |  |  |  | O=C(Nn1c(-c2cccc([N+](=O)[O-])c2)nc2c(-c3ccco3)n[nH]c2c1=O)c1cccnc1 | 1.66 | 11.7 | 19.2 | 1.51 | -0.61
11 |  | 0.85 |  | 0.35 |  |  |  |  | COc1cccc2c1C(=O)c1c(O)c3c(c(O)c1C2=O)C[C@@](O)(C(=O)CO)C[C@@H]3O[C@H]1C[C@H](N)[C@H](O)[C@H](C)O1 [DOXORUBICIN] | 62.8 | 60.9 |  |  | 
12 |  | 15.2 |  | 16 |  |  |  |  | CCCc1nc2c(-c3ccc(Cl)cc3)n[nH]c2c(=O)n1NC(=O)Cc1ccccc1 | 89.7 | 91.4 |  |  | 
13 |  |  |  |  |  |  |  |  | COc1cccc(-c2nc3c(-c4ccco4)n[nH]c3c(=O)n2NC(=O)c2ccccc2)c1 | 50.5 | 49.8 | 43.2 | 53.8 | 35.2
14 |  |  |  |  |  |  |  |  | CCCc1n[nH]c2c(=O)n(NC(=O)c3ccncc3)c(-c3cccc([N+](=O)[O-])c3)nc12 | 15.1 | -0.83 | 14.2 | 9.95 | 15.1
15 |  |  |  |  |  |  |  |  | COc1cccc(-c2nc3c(-c4ccco4)n[nH]c3c(=O)n2NC(=O)c2cccnc2)c1 | 30.1 | 12.8 | 34.1 | 14.9 | 25
16 |  |  |  |  |  |  |  |  | CCCc1n[nH]c2c(=O)n(NC(=O)c3ccccc3)c(-c3cccc(OC)c3)nc12 | 23.6 | 6.27 | 16.7 | 20.7 | 9.96

Row | residual activity [1] [%] | GI50 [2] [µM] | residual activity [3] [%] | GI50 [4] [µM] | inhibition [5] [%] | residual activity [7] [%] | residual activity [9] [%] | inhibition [10] [%] | Structure (SMILES) | inhibition at 100 µM [6] [%] | inhibition at 100 µM [8] [%] | inhibition at 100 µM [11] [%] | inhibition at 100 µM [12] [%] | inhibition at 100 µM [13] [%]
17 |  | 20.6 |  | 21.5 |  |  |  |  | CC(C)(C)c1ccc(C(=O)Nn2c(CCC3CCCC3)nc3c(-c4ccc(Cl)cc4)n[nH]c3c2=O)cc1 | 64.2 | 76.8 |  |  | 
18 |  |  |  |  |  |  |  |  | O=C(Nn1c(-c2cccc([N+](=O)[O-])c2)nc2c(CCc3ccccc3)n[nH]c2c1=O)c1ccccc1 | 92.5 | 89.7 | 92 | 73.9 | 
19 |  | 1.8 |  | 10.2 |  |  |  |  | O=C(Nn1c(CCC2CCCC2)nc2c(-c3ccc(Cl)cc3)n[nH]c2c1=O)c1ccccc1 | 89.6 | 87.3 |  |  | 
20 |  |  |  |  |  |  |  |  | O=C(Nn1c(-c2cccc([N+](=O)[O-])c2)nc2c(-c3cccc(Cl)c3)n[nH]c2c1=O)c1ccccc1 | 93.8 | 89.8 | 78.2 |  | 
21 |  |  |  |  |  |  |  |  | COc1cccc(-c2nc3c(-c4ccc(C5CCNCC5)cc4)n[nH]c3c(=O)n2NC(=O)c2ccncc2)c1 | 37 | 28.1 | 23.4 | 32.4 | 18.2
22 |  |  |  |  |  |  |  |  | O=C(Nn1c(-c2cccc([N+](=O)[O-])c2)nc2c(CCc3ccccc3)n[nH]c2c1=O)c1cccnc1 | 22.5 | 20.1 | 28.5 | 19 | 30.1
23 |  |  |  |  |  |  |  |  | CCCc1n[nH]c2c(=O)n(NC(=O)c3ccncc3)c(-c3cccc(OC)c3)nc12 | 4.04 | 0.07 | 11.4 | 11.2 | 4.04
24 |  | 9.26 |  | 29.2 |  |  |  |  | CCCc1nc2c(-c3ccc(Cl)cc3)n[nH]c2c(=O)n1NC(=O)c1ccccc1 | 89.4 | 91.1 |  |  | 
25 |  |  |  |  |  |  |  |  | O=C(Nn1c(-c2cccc([N+](=O)[O-])c2)nc2c(-c3ccc(F)cc3)n[nH]c2c1=O)c1cccnc1 | 24.9 | 24.7 | 24.5 | 28.8 | 19.3
26 |  | 20.6 |  | 20.1 |  |  |  |  | O=C(Nn1c(-c2ccccc2)nc2c(-c3ccc(Cl)cc3)n[nH]c2c1=O)c1ccccc1 | 90.2 | 92 |  |  | 
27 |  |  |  |  |  |  |  |  | COc1cccc(-c2nc3c(-c4ccc(Cl)cc4)n[nH]c3c(=O)n2NC(=O)c2ccncc2)c1 | 54.4 | 46 | 39.6 | 46 | 42.5
28 |  |  |  |  |  |  |  |  | CCCc1n[nH]c2c(=O)n(NC(=O)c3ccccc3)c(-c3cccc([N+](=O)[O-])c3)nc12 | 27.8 | 18.7 | 22.9 | 33.2 | 28.8
29 |  |  |  |  |  |  |  |  | COc1cccc(-c2nc3c(-c4cccc(Cl)c4)n[nH]c3c(=O)n2NC(=O)c2ccccc2)c1 | 93.5 | 91 | 81.9 |  | 
30 |  | 22.1 |  | 44.9 |  |  |  |  | COc1cccc(Cc2nc3c(-c4ccc(Cl)cc4)n[nH]c3c(=O)n2NC(=O)c2ccccc2)c1 | 93.2 | 89.3 |  |  | 
31 |  | 1.06 |  | > 100 |  |  |  |  | CC(C)(C)c1ccc(C(=O)Nn2c(CC3CCCCC3)nc3c(-c4ccc(Cl)cc4)n[nH]c3c2=O)cc1 | 65.2 | 72.3 |  |  | 
32 |  |  |  |  |  |  |  |  | O=C(Nn1c(-c2cccc([N+](=O)[O-])c2)nc2c(-c3cccs3)n[nH]c2c1=O)c1cccnc1 | 32.8 | 3.9 | 3.26 | 10.2 | 
